# Data as given in ChEMBL document CHEMBL3425508, “Discovery of potent hexapeptide agonists to human neuromedin u receptor 1 and identification of their serum metabolites” (ACS Med Chem Lett, 2015).
# The source made the active and inactive calls. The rule behind the calls is not given here. Non-standard residues stand in square brackets, D forms with d. Residues, ends and D or L forms follow the SMILES beside them. *: point of attachment. Phe(4-F) = N[C@@H](Cc1ccc(F)cc1)C(=O)O; Acetyl(2-thienyl) = O=C(Cc1cccs1)*; Hydrocinnamoyl = O=C(CCc1ccccc1)*; 4Pal = N[C@@H](Cc1ccncc1)C(=O)O; PhAc = O=C(Cc1ccccc1)*; X1 = O=C(CCc1cccs1)*
# Legend:
# [1] = molecular target: T1, Neuromedin-U receptor 1 (Homo sapiens) (UniProt Q9HB89); assay: Agonist activity at human NMUR1 expressed in CHO cells assessed as intracellular calcium flux at 1 and 10 nM by Fluo-4 AM dye based fluorometric imaging method relative to 1000 nM human neuromedin U; assay type: functional, cell-based
# T1 sequence (whole entry): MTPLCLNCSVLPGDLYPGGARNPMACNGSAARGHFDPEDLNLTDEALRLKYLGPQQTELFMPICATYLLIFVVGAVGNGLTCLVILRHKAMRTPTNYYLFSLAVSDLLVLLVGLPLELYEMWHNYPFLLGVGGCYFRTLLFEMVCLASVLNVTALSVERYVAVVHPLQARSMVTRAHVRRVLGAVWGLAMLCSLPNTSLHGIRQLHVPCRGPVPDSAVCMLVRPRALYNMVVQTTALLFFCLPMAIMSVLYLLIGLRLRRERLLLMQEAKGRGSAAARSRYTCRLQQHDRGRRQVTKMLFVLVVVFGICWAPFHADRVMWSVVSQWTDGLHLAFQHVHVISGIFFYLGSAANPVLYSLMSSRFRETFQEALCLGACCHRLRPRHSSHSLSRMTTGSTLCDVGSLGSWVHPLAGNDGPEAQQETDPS
# Neuromedin-U receptor 2 [2] = molecular target: T2, Neuromedin-U receptor 2 (Homo sapiens, UniProt Q9GZQ4); assay: Agonist activity at human NMUR2 expressed in CHO cells assessed as intracellular calcium flux at 1 and 10 nM by Fluo-4 AM dye based fluorometric imaging method relative to 1000 nM human neuromedin U; assay type: functional, cell-based
# T2 sequence (Q9GZQ4 whole entry): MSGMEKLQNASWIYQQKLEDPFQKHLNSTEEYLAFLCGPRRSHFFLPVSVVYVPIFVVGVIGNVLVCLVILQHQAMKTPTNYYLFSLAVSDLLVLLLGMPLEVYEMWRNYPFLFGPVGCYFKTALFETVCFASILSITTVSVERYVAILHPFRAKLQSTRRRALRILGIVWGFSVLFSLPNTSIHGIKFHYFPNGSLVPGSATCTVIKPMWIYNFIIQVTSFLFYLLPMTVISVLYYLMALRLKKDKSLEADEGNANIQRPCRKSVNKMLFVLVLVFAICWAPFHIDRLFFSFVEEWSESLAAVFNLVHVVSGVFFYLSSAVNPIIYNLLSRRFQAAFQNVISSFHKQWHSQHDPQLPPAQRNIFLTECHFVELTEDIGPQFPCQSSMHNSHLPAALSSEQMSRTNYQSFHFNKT
# Serum [3] = assay: Drug level in 25% rat serum treated with 1 mM (S)-2-((S)-2-((S)-1-((6S,9S,12S)-1-amino-9-benzyl-1-imino-12-isobutyl-8,11,14-trioxo-16-phenyl-2,7,10,13-tetraazahexadecanecarbonyl)pyrrolidine-2-carboxamido)-5-guanidinopentanamido)succinamide assessed as compound formation at 37 degC by RP-HPLC method; assay type: ADME, cell-free
# In short: (§1)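 Peptides incubated in 25% rat serum at 37 °C and sampled over time (10, 30, 60 min). Samples extracted on Sep-Pak C18 cartridges and analysed by C18 RP-HPLC with UV detection at 220 nm. Metabolites identified by mass spectrometry. Recovery of intact peptide measured at 10 or 60 min, in triplicate.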
# Serum [4] = assay: Drug metabolism in 25% rat serum assessed as cleavage at Phe(2)-Arg(3) site at 1 mM at 37 degC by RP-HPLC method; assay type: ADME, cell-free; settings: 1000 µM; in short: as §1
# Serum [5] = assay: Drug metabolism in 25% rat serum assessed as cleavage at Arg(5)-Asn(6) site at 1 mM at 37 degC by RP-HPLC method; assay type: ADME, cell-free; settings: 1000 µM; in short: as §1
# [6] = Drug metabolism in 25% rat serum assessed as drug recovery at 1 mM incubated for 10 mins at 37 degC by RP-HPLC method; assay type: ADME, cell-free; settings: read-out: Drug recovery; in short: as §1
# Serum [7] = assay: Drug metabolism in 25% rat serum assessed as formation of 2-thienylacetyl-Trp1-Phe2-Arg3-Pro4-Arg5-OH at 1 mM at 37 degC by RP-HPLC method; assay type: ADME, cell-free; settings: 1000 µM; in short: as §1
# Serum [8] = assay: Drug metabolism in 25% rat serum assessed as formation of 2-thienylacetyl-Trp1-Phe2-OH at 1 mM at 37 degC by RP-HPLC method; assay type: ADME, cell-free; settings: 1000 µM; in short: as §1
# Neuromedin-U receptor 1 = molecular target: T3, Neuromedin-U receptor 1 (Homo sapiens, UniProt Q9HB89); assay: Agonist activity at human NMUR1 expressed in CHO cells assessed as intracellular calcium flux at by Fluo-4 AM dye based fluorometric imaging method; assay type: functional, cell-based
# T3 sequence (Q9HB89 whole entry): T1 sequence (whole entry)
# In short: (§2)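 Dose–response Ca2+ mobilization in CHO cells stably expressing human NMUR1 or NMUR2. Peptides run at 10^-12–10^-6 M with hNMU as reference. EC50 and intrinsic activity derived from the curves. Triplicate determinations.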
# [9] = molecular target: T1, Neuromedin-U receptor 1 (Homo sapiens); assay: Intrinsic agonist activity at human NMUR1 expressed in CHO cells assessed as intracellular calcium flux at by Fluo-4 AM dye based fluorometric imaging method; assay type: functional, cell-based; in short: as §2
# Neuromedin-U receptor 2 [10] = molecular target: T2, Neuromedin-U receptor 2; assay: Agonist activity at human NMUR2 expressed in CHO cells assessed as intracellular calcium flux at by Fluo-4 AM dye based fluorometric imaging method; assay type: functional, cell-based; in short: as §2
# Neuromedin-U receptor 2 [11] = molecular target: T2, Neuromedin-U receptor 2; assay: Intrinsic agonist activity at human NMUR2 expressed in CHO cells assessed as intracellular calcium flux at by Fluo-4 AM dye based fluorometric imaging method; assay type: functional, cell-based; in short: as §2
# Serum [12] = assay: Drug degradation in 25% human serum at 1 mM at 37 degC by RP-HPLC method; assay type: ADME, cell-free; settings: 1000 µM, TDE = time-dependent effect
# Serum [13] = assay: Drug metabolism in 25% rat serum assessed as cleavage at C-terminal Arg-Asn site at 1 mM at 37 degC by RP-HPLC method; assay type: ADME, cell-free; settings: 1000 µM; in short: as §1
# Serum [14] = assay: Drug level in 25% rat serum treated with 1 mM (S)-2-((S)-2-((S)-1-((6S,9S,12S)-12-((1H-indol-3-yl)methyl)-1-amino-9-benzyl-1-imino-8,11,14-trioxo-15-(thiophen-2-yl)-2,7,10,13-tetraazapentadecanecarbonyl)pyrrolidine-2-carboxamido)-5-guanidinopentanamido)succinamide assessed as compound formation at 37 degC by RP-HPLC method; assay type: ADME, cell-free; in short: as §1
# [15] = Drug metabolism in 25% rat serum assessed as drug recovery at 1 mM incubated for 60 mins at 37 degC by RP-HPLC method; assay type: ADME, cell-free; settings: read-out: Drug recovery; in short: as §1
compound,measurement,setting,value
N=C(N)NCCC[C@H](NC(=O)[C@@H]1CCCN1C(=O)[C@H](CCCNC(=N)N)NC(=O)[C@H](Cc1ccccc1)NC(=O)[C@H](Cc1ccccc1)NC(=O)Cc1ccccc1)C(=O)N[C@@H](CC(N)=O)C(N)=O (PhAc-FFRPRN-NH2),Activity,[1],inactive
same,Activity,Neuromedin-U receptor 2 [2],inactive
CC(C)C[C@H](NC(=O)CCc1ccccc1)C(=O)N[C@@H](Cc1ccccc1)C(=O)O (Hydrocinnamoyl-Leu-Phe-OH),Drug metabolism,Serum [3],metabolite_detected
H-FLFRPRN-NH2,Drug metabolism,Serum [4],metabolite_notdetected
same,Drug metabolism,Serum [5],metabolite_notdetected
same,"remaining at 10 min, 1000 µM",[6],37%
N=C(N)NCCC[C@H](NC(=O)[C@@H]1CCCN1C(=O)[C@H](CCCNC(=N)N)NC(=O)[C@H](Cc1ccccc1)NC(=O)[C@H](Cc1ccccc1)NC(=O)Cc1cccs1)C(=O)N[C@@H](CC(N)=O)C(N)=O ({Acetyl(2-thienyl)}-FFRPRN-NH2),Activity,[1],Active
same,Activity,Neuromedin-U receptor 2 [2],Active
N=C(N)NCCC[C@H](NC(=O)[C@@H]1CCCN1C(=O)[C@H](CCCNC(=N)N)NC(=O)[C@H](Cc1ccccc1)NC(=O)[C@H](Cc1ccccc1)NC(=O)CCc1ccccc1)C(=O)N[C@@H](CC(N)=O)C(N)=O (Hydrocinnamoyl-FFRPRN-NH2),Activity,[1],inactive
same,Activity,Neuromedin-U receptor 2 [2],inactive
N=C(N)NCCC[C@H](NC(=O)[C@@H]1CCCN1C(=O)[C@H](CCCNC(=N)N)NC(=O)[C@H](Cc1ccccc1)NC(=O)[C@H](Cc1c[nH]c2ccccc12)NC(=O)Cc1cccs1)C(=O)N[C@@H](CC(N)=O)C(N)=O ({Acetyl(2-thienyl)}-WFRPRN-NH2),Activity,[1],Active
same,Activity,Neuromedin-U receptor 2 [2],Active
same,Drug metabolism,Serum [4],metabolite_detected
same,Drug metabolism,Serum [5],metabolite_detected
same,Drug metabolism,Serum [7],metabolite_detected
same,Drug metabolism,Serum [8],metabolite_detected
same,"remaining at 10 min, 1000 µM",[6],39.8%
N=C(N)NCCC[C@H](NC(=O)[C@@H]1CCCN1C(=O)[C@H](CCCNC(=N)N)NC(=O)[C@H](Cc1ccc(F)cc1)NC(=O)[C@H](Cc1c[nH]c2ccccc12)NC(=O)Cc1cccs1)C(=O)N[C@@H](CC(N)=O)C(N)=O ({Acetyl(2-thienyl)}-W[Phe(4-F)]RPRN-NH2),Activity,[1],Active
same,Activity,Neuromedin-U receptor 2 [2],Active
same,EC50,Neuromedin-U receptor 1,0.083 nM
same,Intrinsic activity,[9],95%
same,EC50,Neuromedin-U receptor 2 [10],2.6 nM
same,Intrinsic activity,Neuromedin-U receptor 2 [11],82%
same,Drug metabolism,Serum [4],metabolite_detected
same,Drug metabolism,Serum [5],metabolite_detected
same,Drug degradation,Serum [12],tde
same,"remaining at 10 min, 1000 µM",[6],42.7%
H-FRVDEEFQSPFASQSRGYFLFRPRN-NH2,EC50,Neuromedin-U receptor 1,0.14 nM
same,Drug metabolism,Serum [13],metabolite_detected
N=C(N)NCCC[C@H](NC(=O)[C@@H]1CCCN1C(=O)[C@H](CCCNC(=N)N)NC(=O)[C@H](Cc1ccncc1)NC(=O)[C@H](Cc1c[nH]c2ccccc12)NC(=O)Cc1cccs1)C(=O)N[C@@H](CC(N)=O)C(N)=O ({Acetyl(2-thienyl)}-W[4Pal]RPRN-NH2),Activity,[1],inactive
same,Activity,Neuromedin-U receptor 2 [2],inactive
N=C(N)NCCC[C@H](NC(=O)[C@@H]1CCCN1C(=O)[C@H](CCCNC(=N)N)NC(=O)[C@H](Cc1ccccc1)NC(=O)[C@H](Cc1c[nH]c2ccccc12)NC(=O)Cc1cccs1)C(=O)O ({Acetyl(2-thienyl)}-WFRPR-OH),Drug metabolism,Serum [14],metabolite_detected
same,"remaining at 1 h, 1000 µM",[15],44.7%
N=C(N)NCCC[C@H](NC(=O)[C@@H]1CCCN1C(=O)[C@H](CCCNC(=N)N)NC(=O)[C@H](Cc1ccccc1)NC(=O)[C@H](Cc1ccccc1)NC(=O)CCc1cccs1)C(=O)N[C@@H](CC(N)=O)C(N)=O (X1-FFRPRN-NH2),Activity,[1],Active
same,Activity,Neuromedin-U receptor 2 [2],Active
